{"source": "paper PMC9020136", "about": "(Science (New York, N.Y.), 2022)", "key": {"Bacilus subtilis": {"tested_on": "Bacilus subtilis", "assay": "MIC, broth-microdilution method", "type": "cell-based"}, "bacterial membranes": {"tested_on": "bacterial membranes", "assay": "Membrane permeabilization, influx of viability stain SYTOX Green", "type": "cell-based, B. subtilis", "details": "concentration twice the MIC value", "method_in_brief": "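Live B. subtilis cells imaged over time by confocal microscopy after exposure to a lethal level of test compound. SYTOX Green was used as a viability stain, with its entry into cells read as membrane permeabilization.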"}}, "data": [{"substance": "(−)-Himastatin [(−)-himastatin (1)]", "values": [{"measurement": "MIC", "setting": "Bacilus subtilis", "value": 1, "unit": "µg/mL"}, {"measurement": "time to permeabilization of bacterial membranes", "setting": "bacterial membranes", "value": "≤ 30", "unit": "min"}]}]}
